Results on three compounds are retold here after ChEMBL document CHEMBL2346555, “Efficacious cyclic N-acyl O-amino phenol duocarmycin prodrugs” (J Med Chem, 2013).

The half-life is how long it takes for the measured level to halve. What is called fraction unbound is free concentration divided by total concentration. Low readings indicate little free substance, high ones much free substance. For orientation: pIC50 means the negative decadic logarithm of the IC50, by convention in mol/L.

pIC50: −log10 of the molar value. Calls of active or inactive are those of the source. No cut-off for these calls is given here. Some results are limits rather than exact numbers.

In series [1] the test system is Neurospora discreta. Nature of the series: Induction of Neurospora discreta w794 [5-32P]-DNA alkylation thermal-induced strand cleavage at 1 x 10^-2 M incubated for 48 hrs at 23 degC followed by thermolysis at 100 degC measured after 30 mins by PAGE/autoradiographic analysis.
Series [2] is described as follows: Half life of the compound in phosphate buffer at pH 7.
A short description of series [3]: Half life in human plasma.
The nature of series [4]: Fraction unbound in human plasma. The format is ADME, cell-free.
The nature of series [5]: Stability of the compound in H2, Pd/C, MeOH, at 23 degC after 1 hr. Type of series: physicochemical.
Series [6] is described as follows: Stability of the compound in Mo(CO)6, MeCN/H2O after 3 hrs. Type of series: physicochemical.
Series [7] in a line: Half life in mouse plasma.
Series [8] can be described thus: Half life of the compound in HCl/EtOAc at 23 degC. Type of series: physicochemical.
The nature of series [9]: Hypoxic cytotoxicity ratio of IC50 for human PC3MM2 cell under aerobic condition to IC50 for human PC3MM2 cells under hypoxic condition. Type of series: functional.
Series [10] is described as follows: Cytotoxicity against human PC3MM2 cells assessed as growth inhibition under hypoxic condition after 72 hrs by SRB assay. The format is functional, cell-based. Particulars: PC3MM2, 72 h. Summed up: (§1)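 Before the assay, A549 and PC3/MM2 cells were adapted for one week under hypoxia (37 °C, 5% CO2, 0.5% O2), subcultured twice; viability was checked by trypan blue. Cells were plated, held 24 h aerobic (37 °C, 5% CO2) or hypoxic, then exposed 72 h to 10 concentrations. SRB read-out per NCI DTP. Growth = [(Ti − Tz)/(C − Tz)] × 100%. IC50 by sigmoidal nonlinear regression, n = 3 independent experiments.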
A general note: Sulforhodamine B stains cellular protein and so reports cell mass.

Series [11] in a line: Cytotoxicity against human PC3MM2 cells assessed as growth inhibition under aerobic condition after 72 hrs by SRB assay. Type of series: functional, cell-based. Particulars: PC3MM2, 72 h. In a few lines:
as §1

Series [12] relates to A549. In words: Cytotoxicity against human A549 cells assessed as growth inhibition under hypoxic condition after 72 hrs by SRB assay. The format is functional, cell-based. Particulars: A549, 72 h. Summed up: as §1
In series [13] the test system is A549. Nature of the series: Hypoxic cytotoxicity ratio of IC50 for human A549 cell under aerobic condition to IC50 for human A549 cells under hypoxic condition. The format is functional.
For series [14], the system named is A549. Nature of the series: Cytotoxicity against human A549 cells assessed as growth inhibition under aerobic condition after 72 hrs by SRB assay. The format is functional, cell-based. Particulars: A549, 72 h. Summed up:
as §1

The test system of series [15] is Mus musculus. Nature of the series: Toxicity in B6D2F1 mouse allografted with mouse L1210 cells assessed as mortality at 60 ug/kg, ip tid administered on day 1 to 9 measured after 366 days. The format is organism-based. Particulars: in vivo, 0.06 mg/kg, 8784 h. Summed up:
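Syngeneic L1210 cells (1 × 10^6) were given i.p. to B6D2F1 mice on day 0; 10 per group. Compound in 100% DMSO was injected i.p. on days 1, 5 and 9. Animals were monitored daily and weighed twice weekly, with the study extended to 366 days. Deaths from drug toxicity were recorded.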

For series [16], the system named is L1210. Nature of the series: Antitumor activity against mouse L1210 cells allografted in B6D2F1 mouse assessed as mean survival period at 200 ug/kg, ip tid administered on day 1 to 9 measured after 366 days relative to vehicle-treated control. The format is functional. In a few lines:
(§2)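 L1210 cells (1 × 10^6) injected i.p. into B6D2F1 mice on day 0; 10 mice per group, randomized to vehicle or treatment. Dosing in 100% DMSO i.p. on days 1, 5 and 9 at 60–2500 μg/kg/inj. Animals were monitored daily and weighed twice weekly, with follow-up extended to 366 days. T/C = total survival days of the treated group ÷ total survival days of the control group × 100.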

For series [17], the system named is L1210. In words: Antitumor activity against mouse L1210 cells allografted in B6D2F1 mouse assessed as mean survival period at 2500 ug/kg, ip tid administered on day 1 to 9 measured after 366 days relative to vehicle-treated control. The format is functional. Summed up: as §2
In series [18] the test system is L1210. Nature of the series: Antitumor activity against mouse L1210 cells allografted in B6D2F1 mouse assessed as mean survival period at 1000 ug/kg, ip tid administered on day 1 to 9 measured after 366 days relative to vehicle-treated control. The format is functional. Summed up: as §2
Series [19] concerns L1210. Nature of the series: Antitumor activity against mouse L1210 cells allografted in B6D2F1 mouse assessed as mean survival period at 500 ug/kg, ip tid administered on day 1 to 9 measured after 366 days relative to vehicle-treated control. Type of series: functional. In a few lines:
as §2

The subject of series [20] is L1210. In words: Antitumor activity against mouse L1210 cells allografted in B6D2F1 mouse assessed as mean survival period at 60 ug/kg, ip tid administered on day 1 to 9 measured after 366 days relative to vehicle-treated control. The format is functional. In a few lines:
as §2

The subject of series [21] is L1210. Nature of the series: Cytotoxicity against mouse L1210 cells assessed as growth inhibition after 72 hrs by phosphatase assay. Particulars: Mus musculus, L1210, 72 h. The format is functional, cell-based. In a few lines:
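L1210 mouse leukemia cells were seeded at 30,000 cells/mL in DMEM with 10% FBS and grown 24 h at 37 °C, 5% CO2. DMSO dilutions were then added at six concentrations between 0–100 or 0–1000 nM, in duplicate, for 72 h. Read-out: phosphatase substrate in 0.1 M NaOAc pH 5.5 with 0.1% Triton X-100, 5 min at 37 °C, stopped with NaOH, A405. IC50 is the average of ≥4 determinations.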

Series [22] is described as follows: Stability of the compound in MeOH at 23 degC after 5 days in presence of NaHCO3. Particulars: 120 h. The format is physicochemical.
Series [23] can be described thus: Stability of the compound in DMF/H2O at 23 degC after 5 days in presence of NaHCO3. Particulars: 120 h. Type of series: physicochemical.
A short description of series [24]: Stability of the compound in THF at 23 degC after 5 days in presence of NaHCO3. Particulars: 120 h. Type of series: physicochemical.
A short description of series [25]: Stability of the compound in THF at 254 nM under non basic condition in presence of BnSH. The format is physicochemical. Particulars: 0.254 µM.
Series [26] in a line: Stability of the compound in THF at 254 nM under non basic condition in presence of BnNH2. Type of series: physicochemical. Particulars: 0.254 µM.
Series [27] is described as follows: Drug degradation in MeOH at 254 nM after 72 hrs by LC-MS analysis in presence of NaHCO3 and BnNH2. Type of series: physicochemical. Particulars: MeOH with NaHCO3 and BnNH2; read-out: Drug degradation.
Series [28] is described as follows: Drug degradation in MeOH at 254 nM after 72 hrs by LC-MS analysis in presence of NaHCO3 and BnSH. Particulars: MeOH with NaHCO3 and BnSH; read-out: Drug degradation. Type of series: physicochemical.
The nature of series [29]: Drug degradation in THF at 254 nM after 72 hrs by LC-MS analysis in presence of NaHCO3 and BnNH2. Type of series: physicochemical. Particulars: THF with NaHCO3 and BnNH2; read-out: Drug degradation.
Series [30] can be described thus: Drug degradation in MeOH at 254 nM after 48 hrs by LC-MS analysis in presence of NaHCO3 and BnNH2. Type of series: physicochemical. Particulars: MeOH with NaHCO3 and BnNH2; read-out: Drug degradation.
Series [31] is described as follows: Drug degradation in THF at 254 nM after 72 hrs by LC-MS analysis in presence of NaHCO3 and BnSH. The format is physicochemical. Particulars: THF with NaHCO3 and BnSH; read-out: Drug degradation.
Series [32] in a line: Drug degradation in MeOH at 254 nM after 48 hrs by LC-MS analysis in presence of NaHCO3 and BnSH. Type of series: physicochemical. Particulars: MeOH with NaHCO3 and BnSH; read-out: Drug degradation.
Series [33] is described as follows: Drug degradation in THF at 254 nM after 48 hrs by LC-MS analysis in presence of NaHCO3 and BnNH2. The format is physicochemical. Particulars: THF with NaHCO3 and BnNH2; read-out: Drug degradation.
Series [34] is described as follows: Drug degradation in MeOH at 254 nM after 24 hrs by LC-MS analysis in presence of NaHCO3 and BnNH2. The format is physicochemical. Particulars: MeOH with NaHCO3 and BnNH2; read-out: Drug degradation.
Series [35] in a line: Drug degradation in THF at 254 nM after 48 hrs by LC-MS analysis in presence of NaHCO3 and BnSH. Type of series: physicochemical. Particulars: THF with NaHCO3 and BnSH; read-out: Drug degradation.
Series [36] can be described thus: Drug degradation in THF at 254 nM after 24 hrs by LC-MS analysis in presence of NaHCO3 and BnSH. Particulars: THF with NaHCO3 and BnSH; read-out: Drug degradation. Type of series: physicochemical.
Series [37] is described as follows: Drug degradation in MeOH at 254 nM after 24 hrs by LC-MS analysis in presence of NaHCO3 and BnSH. The format is physicochemical. Particulars: MeOH with NaHCO3 and BnSH; read-out: Drug degradation.
The nature of series [38]: Drug degradation in THF at 254 nM after 24 hrs by LC-MS analysis in presence of NaHCO3 and BnNH2. The format is physicochemical. Particulars: THF with NaHCO3 and BnNH2; read-out: Drug degradation.
Series [39] in a line: Stability of the compound in MeOH at 254 nM after 2 hrs by LC-MS analysis in presence of NaHCO3 and BnNH2. The format is physicochemical. Particulars: 0.254 µM.
Series [40] is described as follows: Drug degradation in MeOH at 254 nM after 2 hrs by LC-MS analysis in presence of NaHCO3 and BnSH. The format is physicochemical. Particulars: MeOH with NaHCO3 and BnSH; read-out: Drug degradation.
A short description of series [41]: Drug degradation in THF at 254 nM after 2 hrs by LC-MS analysis in presence of NaHCO3 and BnNH2. Type of series: physicochemical. Particulars: THF with NaHCO3 and BnNH2; read-out: Drug degradation.
A short description of series [42]: Drug degradation in THF at 254 nM after 2 hrs by LC-MS analysis in presence of NaHCO3 and BnSH. The format is physicochemical. Particulars: THF with NaHCO3 and BnSH; read-out: Drug degradation.
Series [43] in a line: Half life of the compound in MeOH at 23 degC in presence of NaHCO3. The format is physicochemical. Particulars: MeOH with NaHCO3.

In the case of `CN1Oc2cc3c(c4cccc(c24)C1=O)[C@H](CCl)CN3C(=O)c1cc2cc(NC(=O)c3cc4ccccc4[nH]3)ccc2[nH]1`, the result in series [1] was inactive. Also, the half-life is more than 672 h in series [2], more than 168 h in [3], more than 48 h in series [7] and more than 72 h in [8]. The free fraction (fraction unbound) in series [4] was less than 0.05. In addition, the Stability entry in series [5] and in series [6] was “Unstable” each time. The “Ratio IC50” value in [9] was 10; in series [13], 5. In addition, the negative-log IC50 (pIC50) in series [10] is 7.46; in series [11], 6.46; in series [12] it was 8.30; in [14] it was 7.60; in [21], 9.00. Further, the Activity result in series [15] is given as “Toxic”. Also, the T/C in series [16] was more than 386; in series [17] it was more than 1500; in series [18], more than 1130; in [19], more than 1142; in series [20], 159.

`CN1Oc2cc3c(c4cccc(c24)C1=O)[C@H](CCl)CN3C(=O)OC(C)(C)C`: the Stability result in series [22], in [23] and in series [24] was “Stable” throughout. In [8], the half-life was 24 h. Further, the pIC50 in series [21] was 6.07.

On to `CC(C)(C)OC(=O)N1C[C@@H](CCl)c2c1cc1c3c(cccc23)C(=O)NO1`, for which the Stability result in series [25], in series [26] and in series [39] was “Stable” throughout. Also, the degraded at 72 h, 0.254 µM was found to be 16% in [27], 83% in [28], 3% in series [29] and 46% in series [31]. Also, the degraded at 48 h, 0.254 µM in [30] was 15%; in [32] it was 75%; in series [33] it was 4%; in series [35], 39%. In addition, the degraded at 24 h, 0.254 µM in series [34] came to 9%; in series [36], 33%; in series [37] it was 58%; in series [38], 3%. For the same compound, the degraded at 2 h, 0.254 µM in [40] was 33%; in series [42], 28%. In addition, in series [41], the degraded at 2 h turned out to be 2%. Further, the half-life in series [43] is 70 h; in series [8] it was 2 h. Also, the pIC50 in series [21] is 6.19.
